Assay results as given in ChEMBL document CHEMBL2093137, “WHO-TDR NTD Screening”.
In brackets after ≈: the same amount, converted by molar mass.

What was measured:
Trypanosoma cruzi = experiment: WHO-TDR: Chagas disease; format: functional, organism-based, Homo sapiens; details: MRC5
Method in brief: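 A diverse library of 10,000 compounds from Life Chemicals, filtered for drug-likeness and reactive groups, was screened against intracellular amastigotes of Trypanosoma cruzi Tulahuen CL2 beta-galactosidase strain. The parasites were grown in MRC-5SV2 human lung fibroblast host cells, and a reference drug served as positive control under previously published standard procedures. Antiparasitic potency is given as IC50.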

Schistosoma mansoni = experiment: WHO-TDR: Schistosomiasis; format: functional; parameters: concentration or dose not given beside the values
Method in brief: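 Activity appears as percent inhibition and as IC50. The underlying screen tested a diverse library of 10,000 compounds, supplied by Life Chemicals, on whole larval and/or adult worms of the Puerto Rican strain of Schistosoma mansoni.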

Plasmodium falciparum K1 = experiment: WHO-TDR: Malaria; format: functional, organism-based, Homo sapiens; details: Erythrocyte
Method in brief: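 Antiplasmodial potency, expressed as IC50, was measured in a whole-organism assay on intra-erythrocytic Plasmodium falciparum K1 in human red blood cells. The screened library held 10,000 diverse compounds from Life Chemicals.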

Leishmania infantum = experiment: WHO-TDR: Leishmaniasis; format: functional, organism-based, Mus musculus; details: Macrophage
Method in brief: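 Antiparasitic potency, reported as IC50, was measured against intracellular Leishmania infantum amastigotes. The parasite strain was MHOM/MA(BE)/67, and murine peritoneal macrophages served as host cells for the screen of a 10,000-compound diverse library from Life Chemicals.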

Onchocerca lienalis = experiment: WHO-TDR: Onchocerciasis; format: functional; parameters: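 at 12.5 µM on microfilariae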
Method in brief: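 Following previously published standard procedures, with reference drugs as positive controls, a diverse Life Chemicals library was tested on whole Onchocerca ochengi or Onchocerca lienalis microfilariae. The library held 10,000 compounds filtered for drug-likeness and reactive groups. Activity is recorded both as percent inhibition and as IC50.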

[1] = WHO-TDR: Cytotoxicity; format: toxicity, cell-based; details: human, MRC5 cells
[2] = test system: Trypanosoma brucei brucei; experiment: WHO-TDR: Human African Trypanosomiasis (HAT); format: functional, organism-based; details: Squib-427
Method in brief: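 Antiparasitic potency is reported as IC50. The screen covered 10,000 compounds from a diverse Life Chemicals library, filtered for drug-likeness and reactive groups, tested on whole bloodstream-form Trypanosoma brucei of the Squib 427 strain.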

Row | IC50 (Plasmodium falciparum K1) | IC50 (Leishmania infantum) | IC50 [2] | Structure (SMILES) | IC50 (Trypanosoma cruzi) | % Inhibition (Schistosoma mansoni) | % Inhibition (Onchocerca lienalis) | IC50 [1]
1 | > 9.55 µg/mL | > 9.55 µg/mL | > 9.55 µg/mL | N#Cc1ccsc1NC(=O)C(c1ccccc1)c1ccccc1 | > 9.55 µg/mL | 100% | 0% | > 9.55 µg/mL
2 | 0.78 µg/mL (≈ 1.58 µM) | > 14.8 µg/mL | 4.8 µg/mL (≈ 9.71 µM) | COc1ccccc1N1CCN(C(CNS(=O)(=O)c2c(C)cc(C)cc2C)c2cccnc2)CC1 (configuration not stated) | 0.929 µg/mL (≈ 1.88 µM) | 0% | 86.7% | > 14.8 µg/mL
3 | 1.36 µg/mL (≈ 3 µM) | 0.43 µg/mL (≈ 0.948 µM) | 0.377 µg/mL (≈ 0.831 µM) | CCOC(=O)N1CCc2c(sc(NC(=O)c3ccco3)c2-c2nc3ccccc3s2)C1 | 0.455 µg/mL (≈ 1 µM) | 58.7% | 73.3% | 4.51 µg/mL (≈ 9.95 µM)
4 | 0.848 µg/mL (≈ 2.16 µM) | 4.16 µg/mL (≈ 10.6 µM) | 0.237 µg/mL (≈ 0.605 µM) | CN(C)CCCN(C(=O)c1ccccc1F)c1nc2c(Cl)cccc2s1 | 4.41 µg/mL (≈ 11.3 µM) | 0% | 13.3% | 3.81 µg/mL (≈ 9.73 µM)
5 | 0.412 µg/mL (≈ 0.929 µM) | > 13.3 µg/mL | > 13.3 µg/mL | CCN(CC)c1cc(C)nc(Nc2ccc(NC(=O)c3cc4ccccc4oc3=O)cc2)n1 | > 13.3 µg/mL | 50% | 6.7% | > 13.3 µg/mL
6 | 3.16 µg/mL (≈ 7.83 µM) | 0.392 µg/mL (≈ 0.971 µM) | 3.3 µg/mL (≈ 8.17 µM) | CC(Sc1ccc2nnc(CCNC(=O)c3ccccc3)n2n1)c1ccccc1 (configuration not stated) | 5.24 µg/mL (≈ 13 µM) | 66.7% | 0% | > 12.1 µg/mL
7 | 3.39 µg/mL (≈ 8.08 µM) | > 13.7 µg/mL | 4.33 µg/mL (≈ 10.3 µM) | CN(C)CCN(C(=O)CCSc1ccccc1)c1nc2c(Cl)cccc2s1 | 4.15 µg/mL (≈ 9.88 µM) | 75% | 0% | > 13.7 µg/mL

More lines, now with the values behind:

Row | Structure (SMILES) | IC50 (Plasmodium falciparum K1) | IC50 (Leishmania infantum) | IC50 [2] | IC50 (Trypanosoma cruzi) | % Inhibition (Schistosoma mansoni) | % Inhibition (Onchocerca lienalis) | IC50 [1]
8 | CCCS(=O)(=O)Nc1ccc(Nc2nc(C)cc(N(C)C)n2)cc1 | > 10.5 µg/mL | > 10.5 µg/mL | > 10.5 µg/mL | 0.335 µg/mL (≈ 0.959 µM) | 0% | 0% | > 10.5 µg/mL
9 | O=C(CSc1nnc(NC(=O)c2cc(Cl)ccc2Cl)s1)Nc1ccc2c(c1)OCO2 | 8.18 µg/mL (≈ 16.9 µM) | 4.25 µg/mL (≈ 8.8 µM) | 4.25 µg/mL (≈ 8.8 µM) | 0.409 µg/mL (≈ 0.847 µM) | 0% | 13.3% | 1.94 µg/mL (≈ 4.02 µM)
10 | O=C(CSc1nnc(NC(=O)COc2ccc(Cl)cc2)s1)NCc1ccc2c(c1)OCO2 | 1.72 µg/mL (≈ 3.48 µM) | 0.451 µg/mL (≈ 0.914 µM) | 4.51 µg/mL (≈ 9.14 µM) | 0.433 µg/mL (≈ 0.879 µM) | 0% | 13.3% | 3.34 µg/mL (≈ 6.77 µM)
11 | O=C(CSc1ccc2nnc(-c3ccncc3)n2n1)c1ccc(Cl)cc1 | 1.82 µg/mL (≈ 4.75 µM) | 4.72 µg/mL (≈ 12.4 µM) | 0.35 µg/mL (≈ 0.917 µM) | 0.425 µg/mL (≈ 1.11 µM) | 0% | 0% | 4.28 µg/mL (≈ 11.2 µM)
12 | CCOC(=O)c1c(NC(=O)Cn2c(-n3nc(C)cc3C)nc(CC)cc2=O)sc2c1CCC2 | 4.68 µg/mL (≈ 9.97 µM) | 4.56 µg/mL (≈ 9.71 µM) | > 14.1 µg/mL | 0.749 µg/mL (≈ 1.6 µM) | 0% | 0% | > 14.1 µg/mL
13 | CCNc1cc(C)nc(Nc2ccc(NC(=O)CC3CCCC3)cc2)n1 | 2.4 µg/mL (≈ 6.79 µM) | 3.43 µg/mL (≈ 9.71 µM) | 3.39 µg/mL (≈ 9.6 µM) | 0.299 µg/mL (≈ 0.846 µM) | 66.7% | -1% | 3.23 µg/mL (≈ 9.13 µM)
14 | CN(C)CCN(C(=O)c1cccc(N2C(=O)CCC2=O)c1)c1nc2ccc(Br)cc2s1 | 1.45 µg/mL (≈ 2.9 µM) | 5.1 µg/mL (≈ 10.2 µM) | 0.356 µg/mL (≈ 0.71 µM) | 4.94 µg/mL (≈ 9.85 µM) | 33.3% | 0% | > 16.1 µg/mL
15 | CCN(CC)c1cc(C)nc(Nc2ccc(NS(=O)(=O)c3ccc(C)cc3C)cc2)n1 | 0.357 µg/mL (≈ 0.812 µM) | 4.27 µg/mL (≈ 9.71 µM) | 0.429 µg/mL (≈ 0.976 µM) | 0.324 µg/mL (≈ 0.737 µM) | 100% | -1% | 1.51 µg/mL (≈ 3.43 µM)
16 | CCOC(=O)N1CCc2c(sc(NC(=O)C3COc4ccccc4O3)c2C(N)=O)C1 (configuration not stated) | > 12.9 µg/mL | > 12.9 µg/mL | > 12.9 µg/mL | > 12.9 µg/mL | 66% | 13.3% | > 12.9 µg/mL
